High-throughput results from PubChem BioAssay.
MMP-13 inhibitor: blocks human MMP13 activity; P45452; MMP-13 fTHP FRET cleavage, Mca fluorescence; inhibition, % at 4 µM; 0.07% of 65,000 active;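 active = inhibition above the mean of compound-free control plate wells plus 3 SD, cut at about 14% in these data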
D1 mod: allosterically modulates the human D1 dopamine receptor | B-score at 10 µM | 5.9% of 58,000 active | HEK293 D1, CRE-luciferase, dopamine EC30 potentiation; actives deviate in either direction;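 active = luminescence count or its row- and column-corrected plate score outside the 99.7% band of the plate's sample wells, on either side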
Calb biofilm kill: kills Candida albicans biofilms; C. albicans biofilm + clotrimazole, Alamar Blue; inhibition, % at 6 µM; 0.14% of 85,000 active; AID 834;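 active = inhibition above 20%; inactive = inhibition below 20%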;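 also: preformed 24 hr biofilms exposed to compound for 48 hr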
AP complement: alternative pathway complement inhibition, orthogonal assay. Human serum alternative complement pathway, LPS-coated ELISA, C3 deposition; tested in compound mixtures. inhibition, % at 5 µM. 0.08% of 62,000 active;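 active = inhibition above 30% in each of the two pooled mixtures holding the compound, so the lower value exceeds 30%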
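Test system – human serum alternative complement pathway, C3 deposition on LPS-coated wells · Buffer or medium – diluted human serum in Mg2+-EGTA GVB++ · Compound dosing – 5 µM each compound, pools of ten, 50 µM per pool · Schedule – 1 h serum-compound exposure at 37 °C · Measured by – Anti-C3 ELISA, OD 450 nm · Read-out basis – percent inhibition of C3 deposition onto LPS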
hDAT+cocaine: human DAT dopamine uptake with cocaine, either direction. Q01959. LLC-PK1 hDAT cells, [14C]-dopamine uptake with cocaine IC80; actives deviate in either direction. B-score at 10 µM. 1.3% of 110,000 active. AID 449768;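 active = Z score or B-score, a plate-position-corrected score, falls beyond the plate's 99.7% confidence bounds, in either direction; inactive = both scores lie inside the 99.7% bounds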
Target sequence (Q01959 whole entry, looked up): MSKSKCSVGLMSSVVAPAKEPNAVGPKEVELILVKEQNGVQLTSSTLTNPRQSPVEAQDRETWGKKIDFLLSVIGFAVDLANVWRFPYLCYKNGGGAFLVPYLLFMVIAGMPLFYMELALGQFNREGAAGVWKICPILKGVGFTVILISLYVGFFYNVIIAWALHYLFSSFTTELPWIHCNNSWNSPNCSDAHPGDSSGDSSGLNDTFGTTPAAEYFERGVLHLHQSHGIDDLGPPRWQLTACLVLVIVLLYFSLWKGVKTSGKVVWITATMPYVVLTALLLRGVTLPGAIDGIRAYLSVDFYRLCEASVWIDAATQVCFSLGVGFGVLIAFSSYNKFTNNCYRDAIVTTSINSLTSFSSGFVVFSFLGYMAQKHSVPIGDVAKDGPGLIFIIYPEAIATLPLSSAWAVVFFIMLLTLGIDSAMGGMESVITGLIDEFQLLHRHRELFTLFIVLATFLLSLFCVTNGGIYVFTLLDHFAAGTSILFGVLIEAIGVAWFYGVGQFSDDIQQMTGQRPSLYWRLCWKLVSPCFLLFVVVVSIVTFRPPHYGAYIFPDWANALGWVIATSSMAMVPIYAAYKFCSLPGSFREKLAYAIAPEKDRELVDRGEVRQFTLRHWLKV
D1 mod confirm: confirmation of human D1 dopamine receptor allosteric modulators; 88% of 2,200 active; HEK293 D1 CRE-luciferase, dopamine EC30 potentiation; hits give high values; shares compounds with D1 mod; luminescence at 10 µM;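 active = luminescence in either of two replicates above the same-plate mean plus 3 SD of the low-dose dopamine control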
D1 ag no DA: activates D1 CRE-luciferase signal without dopamine present; shares compounds with D1 mod; HEK293 D1 CRE-luciferase, luminescence, no dopamine; hits give high values; luminescence at 10 µM; 0.8% of 1,900 active; in the data active = luminescence above about 3900
Isoprot counter: isoproterenol response counter-screen activity for D1 modulators | HEK293 D1 CRE-luciferase, isoproterenol EC30 counter-screen; hits give high values | shares compounds with D1 mod | luminescence at 10 µM | 63% of 2,200 active;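 active = luminescence in either replicate above plate mean of wells with a partly effective reference agonist dose plus 3 SD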;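 also: isoproterenol raises cAMP through native beta-adrenoceptor Gs so signal bypasses D1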
Hits are given with their value. This excerpt belongs to a sample that is enriched for hits.

`COc1cccc(-c2nn(-c3ccccc3)cc2CO)c1` gave MMP-13 inhibitor inactive, D1 mod 3.6, Calb biofilm kill inactive, AP complement inactive, hDAT+cocaine inactive, D1 mod confirm 10836, D1 ag no DA inactive and Isoprot counter 3120.
CCn1c(SCC(=O)NCC(=O)Nc2ccc(F)cc2)nnc1-c1cccs1 was read as MMP-13 inhibitor inactive, D1 mod 3, Calb biofilm kill inactive, AP complement inactive, hDAT+cocaine inactive, D1 mod confirm inactive, D1 ag no DA inactive and Isoprot counter inactive.
For N#CCCn1c2ccccc2c2nc3ccccc3nc21 the results were MMP-13 inhibitor inactive, D1 mod 14, Calb biofilm kill inactive, AP complement inactive, hDAT+cocaine inactive, D1 mod confirm 19256, D1 ag no DA inactive and Isoprot counter 3704.
COCCSc1nnc(NC(=O)C(C)(C)C)s1 was read as Calb biofilm kill inactive and hDAT+cocaine inactive.
For CC(=O)Nc1ccc(OCC(O)CN2CCN(c3ccc(Cl)cc3)CC2)cc1 (stereo unspecified) the results were Calb biofilm kill inactive and hDAT+cocaine inactive.
Screening CCCCN1CCCC1CNC(=O)c1cc(C#N)c2ccccc2c1OC (stereo unspecified) returned hDAT+cocaine inactive.
Cc1ccnc(N2C(=O)C3C4CC(C(Br)C4Br)C3C2=O)c1 (stereo unspecified) was read as hDAT+cocaine inactive.
`CCC(C)c1cc(S(=O)(=O)N2CCOCC2)ccc1OC` (stereo unspecified) gave MMP-13 inhibitor inactive, D1 mod 9.5, Calb biofilm kill inactive, AP complement inactive, hDAT+cocaine inactive, D1 mod confirm 11376 and Isoprot counter 3288.
Screening C(=N\C(/N=C/c1ccco1)c1ccco1)/c1ccco1 returned MMP-13 inhibitor inactive, D1 mod 8.78, Calb biofilm kill inactive, AP complement inactive, hDAT+cocaine inactive, D1 mod confirm 17580, D1 ag no DA inactive and Isoprot counter inactive.
Screening COC(=O)[C@@H]1CCCN1C(=O)[C@@H](NC(=O)OC(C)(C)C)C(C)C returned hDAT+cocaine inactive.
Screening CCOC(=O)C(NCCCO)c1ccccc1 (stereo unspecified) returned MMP-13 inhibitor inactive, D1 mod 2.8, Calb biofilm kill inactive, AP complement inactive, hDAT+cocaine inactive, D1 mod confirm inactive, D1 ag no DA inactive and Isoprot counter inactive.
`COc1ccccc1NC(=O)CSc1ccc2nnc(-c3cccnc3)n2n1` gave MMP-13 inhibitor inactive, D1 mod 2.5, Calb biofilm kill inactive, AP complement inactive, hDAT+cocaine inactive, D1 mod confirm inactive, D1 ag no DA inactive and Isoprot counter inactive.
Screening CC1(C)Cc2c(cnn2-c2ccccc2)C(=O)/C1=N\NC(=O)c1ccccc1O returned Calb biofilm kill inactive and hDAT+cocaine inactive.
`Cc1cc(C)nc(SCc2nc(N)nc(-c3ccccc3O)n2)n1` gave MMP-13 inhibitor inactive, D1 mod 13, Calb biofilm kill inactive, AP complement inactive, hDAT+cocaine inactive, D1 mod confirm 17172, D1 ag no DA inactive and Isoprot counter 4624.
For O=C(NCCCc1ccccc1)c1cnc2n(c1=O)CCS2 the results were MMP-13 inhibitor inactive, D1 mod inactive, Calb biofilm kill inactive and hDAT+cocaine inactive.
Screening COc1ncnc2c1oc1nc(C(C)C)c3c(c12)CC(C)(C)OC3 returned MMP-13 inhibitor inactive, D1 mod 8.7, Calb biofilm kill inactive, AP complement inactive, hDAT+cocaine inactive, D1 mod confirm 20880, D1 ag no DA inactive and Isoprot counter 7356.
For CCN(CC)c1ncccc1C(=O)NCc1cccs1 the results were MMP-13 inhibitor inactive, D1 mod 7.6, Calb biofilm kill inactive, hDAT+cocaine inactive, D1 mod confirm 13524, D1 ag no DA inactive and Isoprot counter 3428.
`Cc1cc(C)nc(/N=C(\N)Nc2ccc(F)c([N+](=O)[O-])c2)n1` gave hDAT+cocaine inactive.
Screening COc1ccc(CCNC(=O)C2CCN(S(C)(=O)=O)CC2)cc1 returned Calb biofilm kill inactive and hDAT+cocaine inactive.
`COc1cccc(C(=O)NCc2nnc(SCC(=O)Nc3nccs3)n2-c2ccccc2)c1` gave MMP-13 inhibitor inactive, D1 mod inactive, Calb biofilm kill inactive, AP complement inactive and hDAT+cocaine inactive.
`OC1CCN(c2c3c(nc4cc(-c5cccc(F)c5)nn24)CCCC3)CC1` gave MMP-13 inhibitor inactive, D1 mod 7.43, Calb biofilm kill inactive, AP complement inactive, hDAT+cocaine inactive, D1 mod confirm 17644, D1 ag no DA inactive and Isoprot counter 4964.
COc1ccc(-c2cc(C(F)F)n3ncc(C(=O)N4CCN(C(=O)c5ccco5)CC4)c3n2)cc1 was read as MMP-13 inhibitor inactive, D1 mod 9.4, Calb biofilm kill inactive, AP complement inactive, hDAT+cocaine inactive, D1 mod confirm 13496, D1 ag no DA inactive and Isoprot counter 7648.
Screening CCOC(=O)[C@@H]1[C@H]2COc3ccccc3[C@@H]2N2C(=O)N(c3ccc(F)cc3)C(=O)[C@]12C returned hDAT+cocaine inactive.
For CCCc1nc2oc3c(N4CCNCC4)ncnc3c2c2c1CCCC2 the results were MMP-13 inhibitor inactive, D1 mod inactive, Calb biofilm kill inactive and AP complement inactive.
For C=CCn1c(SCC(=O)Nc2sc(C)c(C)c2C(=O)OCC)nnc1-c1sc(N)nc1C the results were MMP-13 inhibitor inactive, D1 mod 2.7, Calb biofilm kill inactive, AP complement inactive, hDAT+cocaine inactive, D1 mod confirm 10116, D1 ag no DA inactive and Isoprot counter inactive.
CCOc1ccc(-c2nc3c(s2)CCc2onc(-c4ccc(OC)cc4)c2-3)cc1 was read as hDAT+cocaine inactive.
CCC(C)Sc1nc2c(cnn2-c2ccccc2)c(=O)[nH]1 (stereo unspecified) was read as MMP-13 inhibitor inactive, D1 mod 12, Calb biofilm kill inactive, AP complement inactive, hDAT+cocaine inactive, D1 mod confirm 13072, D1 ag no DA inactive and Isoprot counter 3576.
Screening CC(=O)c1cccc(NC(=O)N2CCC(c3nnc(SCC(N)=O)n3C)CC2)c1 returned MMP-13 inhibitor inactive, D1 mod 3.3, Calb biofilm kill inactive, AP complement inactive, hDAT+cocaine inactive, D1 mod confirm inactive and Isoprot counter inactive.
COc1ccc(-c2cc(C(F)(F)F)nc(SCC(=O)N3CC(C)OC(C)C3)n2)cc1OC (stereo unspecified) was read as MMP-13 inhibitor inactive, D1 mod 6.2, AP complement inactive, hDAT+cocaine inactive, D1 mod confirm 18852, D1 ag no DA inactive and Isoprot counter 5964.
